Ten compounds from ChEMBL document CHEMBL1132234, “Simplified pepstatins: synthesis and evaluation of N-terminally modified analogues” (J Med Chem, 1999) can be followed below.

One assay deals with Pepsin A (Sus scrofa, UniProt P00791). Put plainly: (§1) The compound was tested for inhibitory effect towards the pepsin hydrolysis of Horseradish peroxidase. Details: species or system plant. The gist of the method:
(§2)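 Pepsin (10 µg ≙ 35 units, freshly prepared) was mixed with DMSO serial dilutions of inhibitor (1.00 mg/mL solution, 1:10 then 1:2 steps), with horseradish peroxidase as protein substrate. Mixtures were serially diluted 1:2 in 0.05 N HCl, and residual peroxidase was read with o-phenylenediamine/H₂O₂ in 0.2 M phosphate pH 6.5 (15 min, room temperature, OD 492 nm). Pepstatin A served as reference. IC50 was determined.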

The nature of assay [1]: as §1. More on the design: species or system plant. The gist of the method:
as §2

SMILES strings stand for the structures.

Sequence of Pepsin A (P00791 whole entry): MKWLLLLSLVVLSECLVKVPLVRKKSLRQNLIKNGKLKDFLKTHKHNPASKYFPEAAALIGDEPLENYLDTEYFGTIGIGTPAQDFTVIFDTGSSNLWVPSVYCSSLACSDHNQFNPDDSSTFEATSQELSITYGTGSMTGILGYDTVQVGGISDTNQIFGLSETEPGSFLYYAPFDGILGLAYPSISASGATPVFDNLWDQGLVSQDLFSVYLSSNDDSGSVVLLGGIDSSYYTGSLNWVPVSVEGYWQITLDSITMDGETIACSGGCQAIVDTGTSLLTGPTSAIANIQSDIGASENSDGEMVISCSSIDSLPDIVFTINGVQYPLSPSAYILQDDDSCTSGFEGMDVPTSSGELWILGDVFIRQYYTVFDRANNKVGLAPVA

The IC50 is the concentration at which inhibition is half-maximal. Lower therefore signals higher potency. In turn, `CCCCCCC(O)[C@H](CC(C)C)NC(=O)[C@@H](NC(=O)[C@@H](NC(=O)CC)C(C)C)C(C)C` (stereo not given in full) came in with an IC50 at Pepsin A of 3.2 µM.
Same read-out and setting: the result for `CCCCCCC(O)[C@H](CC(C)C)NC(=O)[C@@H](NC(=O)[C@@H](NC(=O)OC(C)(C)C)C(C)C)C(C)C` (stereo not given in full) reads 0.21 µM; that for `CCCCCCC(O)[C@H](CC(C)C)NC(=O)[C@@H](NC(=O)[C@@H](NC(=O)CCc1ccccc1)C(C)C)C(C)C` (stereo not given in full), 0.73 µM.
With `CCCCCCC(O)[C@H](CC(C)C)NC(=O)[C@@H](NC(=O)[C@@H](NC(=O)CC(C)C)C(C)C)C(C)C` (stereo not given in full), the IC50 at Pepsin A was 0.92 µM.
On the same count and under the same terms, in the case of `CCCCCCC(O)[C@H](CC(C)C)NC(=O)[C@@H](NC(=O)[C@@H](NC(=O)CC(C)(C)C)C(C)C)C(C)C` (stereo not given in full) it was 1.1 µM.
In turn, `CC(C)CC(=O)N[C@H](C(=O)N[C@H](C(=O)N[C@@H](CC(C)C)[C@@H](O)CC(=O)N[C@@H](C)C(=O)N[C@@H](CC(C)C)[C@@H](O)CC(=O)O)C(C)C)C(C)C` [PEPSTATIN] displayed an IC50 in assay [1] of 0.031 µM.
Still for that read-out and setting: in the case of `CCCCCCC(O)[C@H](CC(C)C)NC(=O)[C@@H](NC(=O)[C@@H](NC(=O)C1CC1)C(C)C)C(C)C` (stereo not given in full) it was 4.5 µM.
On to `CCCCCCC(O)[C@H](CC(C)C)NC(=O)[C@@H](NC(=O)[C@@H](NC(=O)OC(C)C)C(C)C)C(C)C` (stereo not given in full), for which, on Pepsin A, the IC50 came to 1.2 µM.
`CCCCCCC(O)[C@H](CC(C)C)NC(=O)[C@@H](NC(=O)[C@@H](NC(=O)C(C)C)C(C)C)C(C)C` (stereo not given in full) yielded an IC50 at Pepsin A of 3.6 µM.
On to `CCCCCCC(O)[C@H](CC(C)C)NC(=O)[C@@H](NC(=O)[C@@H](NC(=O)OCc1ccccc1)C(C)C)C(C)C` (stereo not given in full), for which the IC50 against Pepsin A was determined as 0.69 µM.
